Laboratory results from ChEMBL document CHEMBL3044905, “Level of catechin, myricetin, quercetin and isoquercitrin in buckwheat (Fagopyrum esculentum Moench), changes of their levels during vegetation and their effect on the growth of selected weeds” (J Agric Food Chem, 2009).

Legend:
Assay type in all cases: functional, organism-based
Amaranthus retroflexus [1] = assay: Phytotoxic activity against Amaranthus retroflexus assessed as inhibition of hypocotyl growth at 22 +/-2 degC after 72 hr
Method in brief: (§1)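 Test solutions were made in 90% methanol and applied to filter paper in Petri dishes, with a methanol-only control. Concentrations ranged from 1 to 5000 or 10000 µmol, depending on the compound. After 72 h incubation, root and hypocotyl lengths were measured on at least three replicate plates per concentration. Percentage influence was calculated relative to a distilled-water control, and EC50 (µM) was reported with R2.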

Echinochloa crus-galli [2] = assay: Phytotoxic activity against Echinochloa crus-galli (barnyard grass) assessed as inhibition of hypocotyl growth at 22 +/-2 degC after 72 hr; method in brief: as §1
Plantago lanceolata [3] = assay: Phytotoxic activity against Plantago lanceolata assessed as inhibition of hypocotyl growth at 22 +/-2 degC after 72 hr; method in brief: as §1
Lolium perenne [4] = assay: Phytotoxic activity against Lolium perenne (perennial ryegrass) assessed as inhibition of root growth at 22 +/-2 degC after 72 hr; method in brief: as §1
Achillea millefolium [5] = assay: Phytotoxic activity against Achillea millefolium assessed as inhibition of hypocotyl growth at 22 +/-2 degC after 72 hr; method in brief: as §1
Plantago lanceolata [6] = assay: Phytotoxic activity against Plantago lanceolata assessed as inhibition of root growth at 22 +/-2 degC after 72 hr; method in brief: as §1
Sinapis alba [7] = assay: Phytotoxic activity against Sinapis alba assessed as inhibition of hypocotyl growth at 22 +/-2 degC after 72 hr; method in brief: as §1
Echinochloa crus-galli [8] = assay: Phytotoxic activity against Echinochloa crus-galli (barnyard grass) assessed as inhibition of root growth at 22 +/-2 degC after 72 hr; method in brief: as §1
Sinapis alba [9] = assay: Phytotoxic activity against Sinapis alba assessed as inhibition of root growth at 22 +/-2 degC after 72 hr; method in brief: as §1
Lolium perenne [10] = assay: Phytotoxic activity against Lolium perenne (perennial ryegrass) assessed as inhibition of hypocotyl growth at 22 +/-2 degC after 72 hr; method in brief: as §1
Amaranthus retroflexus [11] = assay: Phytotoxic activity against Amaranthus retroflexus assessed as inhibition of root growth at 22 +/-2 degC after 72 hr; method in brief: as §1
Achillea millefolium [12] = assay: Phytotoxic activity against Achillea millefolium assessed as inhibition of root growth at 22 +/-2 degC after 72 hr; method in brief: as §1
Trifolium repens [13] = assay: Phytotoxic activity against Trifolium repens assessed as inhibition of hypocotyl growth at 22 +/-2 degC after 72 hr; method in brief: as §1
Trifolium repens [14] = assay: Phytotoxic activity against Trifolium repens assessed as inhibition of root growth at 22 +/-2 degC after 72 hr; method in brief: as §1

Oc1cc(O)c2c(c1)O[C@H](c1ccc(O)c(O)c1)[C@@H](O)C2 [CIANIDANOL]
EC50 (Amaranthus retroflexus [1]): 9300 µM
EC50 (Echinochloa crus-galli [2]): 148 µM
EC50 (Plantago lanceolata [3]): 360 µM
EC50 (Lolium perenne [4]): 377 µM
EC50 (Achillea millefolium [5]): 527 µM
EC50 (Plantago lanceolata [6]): 55 µM
EC50 (Sinapis alba [7]): 780 µM
EC50 (Echinochloa crus-galli [8]): 362 µM
EC50 (Sinapis alba [9]): 445 µM
EC50 (Lolium perenne [10]): 120 µM
EC50 (Amaranthus retroflexus [11]): 2830 µM
EC50 (Achillea millefolium [12]): 472 µM
EC50 (Trifolium repens [13]): 169 µM
EC50 (Trifolium repens [14]): 433 µM

O=c1c(O)c(-c2ccc(O)c(O)c2)oc2cc(O)cc(O)c12 [QUERCETIN]
EC50 (Lolium perenne [4]): 273 µM
EC50 (Sinapis alba [7]): 12800 µM
EC50 (Sinapis alba [9]): 7050 µM
EC50 (Lolium perenne [10]): 183 µM

O=c1c(O[C@@H]2O[C@H](CO)[C@@H](O)[C@H](O)[C@H]2O)c(-c2ccc(O)c(O)c2)oc2cc(O)cc(O)c12 [ISOQUERCETIN]
EC50 (Echinochloa crus-galli [2]): 35200 µM
EC50 (Plantago lanceolata [3]): 37100 µM
EC50 (Lolium perenne [4]): 90100 µM
EC50 (Plantago lanceolata [6]): 54600 µM
EC50 (Sinapis alba [7]): 9560 µM
EC50 (Echinochloa crus-galli [8]): 89100 µM
EC50 (Sinapis alba [9]): 5910 µM
EC50 (Lolium perenne [10]): 33800 µM
